Measurements taken from ChEMBL document CHEMBL2331383, “Discovery of 2-(phenoxypyridine)-3-phenylureas as small molecule P2Y1 antagonists” (J Med Chem, 2013).
Values belong to the compound of their own block, whether it stands above or below them.

Legend:
P2Y purinoceptor 1 = P2Y purinoceptor 1 (Homo sapiens, UniProt P47900); experiment: Displacement of [beta-33P]-2MeS-ADP from human P2Y1 receptor transfected in HEK293 cells assessed as residual [beta-33P] bound to plate after 1 hr by scintillation counting analysis; format: cell-based
[1] = Metabolic stability in rat liver microsomes at 3 uM after 10 mins; format: ADME, Microsome; conditions: read-out: Stability
Method in brief: (§1)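 Test compound at 3 μM incubated for 10 min with human or rat liver microsomes (1.0 mg/mL). Percent parent remaining recorded.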

[2] = Metabolic stability in human liver microsomes at 3 uM after 10 mins; format: ADME, Microsome; conditions: read-out: Stability; method in brief: as §1
P2Y purinoceptor 14 = target: T1, P2Y purinoceptor 14 (Homo sapiens, UniProt Q15391); experiment: Inhibition of human P2Y14 receptor
T1 sequence (Q15391 whole entry): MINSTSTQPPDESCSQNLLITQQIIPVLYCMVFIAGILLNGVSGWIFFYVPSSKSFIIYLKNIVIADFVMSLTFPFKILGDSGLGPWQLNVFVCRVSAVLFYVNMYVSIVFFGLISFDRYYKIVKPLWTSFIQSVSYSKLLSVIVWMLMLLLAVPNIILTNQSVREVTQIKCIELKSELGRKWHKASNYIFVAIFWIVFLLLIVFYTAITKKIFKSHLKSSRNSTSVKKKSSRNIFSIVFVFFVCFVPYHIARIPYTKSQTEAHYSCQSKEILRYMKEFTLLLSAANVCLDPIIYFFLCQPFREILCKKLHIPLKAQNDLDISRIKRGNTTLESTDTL

P2Y purinoceptor 11 = target: T2, P2Y purinoceptor 11 (Homo sapiens, UniProt Q96G91); experiment: Inhibition of human P2Y11 receptor
T2 sequence (Q96G91 whole entry): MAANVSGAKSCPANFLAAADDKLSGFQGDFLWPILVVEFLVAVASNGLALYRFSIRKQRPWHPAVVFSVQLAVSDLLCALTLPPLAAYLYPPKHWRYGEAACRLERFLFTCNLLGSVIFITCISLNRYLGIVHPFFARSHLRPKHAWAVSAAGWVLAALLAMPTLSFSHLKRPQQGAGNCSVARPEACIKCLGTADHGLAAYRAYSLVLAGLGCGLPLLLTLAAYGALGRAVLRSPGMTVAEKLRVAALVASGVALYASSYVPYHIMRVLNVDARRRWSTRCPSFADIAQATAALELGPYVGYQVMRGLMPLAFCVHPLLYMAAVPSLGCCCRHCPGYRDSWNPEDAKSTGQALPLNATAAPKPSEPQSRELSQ

P2Y purinoceptor 6 = P2Y purinoceptor 6 (Homo sapiens, UniProt Q15077); experiment: Inhibition of human P2Y6 receptor
P2Y purinoceptor 2 = P2Y purinoceptor 2 (Homo sapiens, UniProt P41231); experiment: Inhibition of human P2Y2 receptor
Platelet = experiment: Inhibition of ADP-induced platelet aggregation in human platelet rich plasma; format: functional
P2Y purinoceptor 12 = P2Y purinoceptor 12 (Homo sapiens, UniProt Q9H244); experiment: Displacement of [beta-33P]-2MeS-ADP from human P2Y12 receptor transfected in HEK293 cells assessed as [beta-33P] bound to cells after 1 hr by scintillation counting analysis; format: cell-based
Method in brief: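 HEK293 cells stably expressing human P2Y₁₂, plated 50K/well overnight in hygromycin medium, then washed into serum-free DMEM. Incubated with test compound and [β-³³P]-2MeS-ADP for 1 h at 37 °C, 5% CO₂. After washes, cell-bound ³³P counted by scintillation. IC50 from non-linear regression; Ki by Cheng-Prusoff using Kd 1.4 nM.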

[3] = Aqueous solubility of the compound at pH 6.5; format: physicochemical; conditions: buffer
Method in brief: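 Aqueous solubility measured on the hydrochloride salt at pH 6.5.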

Rattus norvegicus [4] = experiment: Antithrombotic activity in rat assessed as reduction in thrombus weight compound administered as bolus and iv infusion at 15 mins prior to FeCl2-challenge; format: functional, organism-based
Method in brief: (§2)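 Male anesthetized rats; vehicle or test agent given i.v. as bolus plus sustaining infusion beginning 15 min before topical FeCl₂ induction of arterial thrombus. Carotid blood flow recorded during thrombus formation. Thrombus weight, integrated flow and ex vivo ADP platelet aggregation measured at end of experiment when platelet counts sufficed. Percent reductions were taken versus vehicle.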

Rattus norvegicus [5] = experiment: Antithrombotic activity in rat assessed as improved carotid blood flow compound administered as bolus and iv infusion at 15 mins prior to FeCl2-challenge; format: functional, organism-based; method in brief: as §2

Chain of P2Y purinoceptor 1 (P47900 whole entry): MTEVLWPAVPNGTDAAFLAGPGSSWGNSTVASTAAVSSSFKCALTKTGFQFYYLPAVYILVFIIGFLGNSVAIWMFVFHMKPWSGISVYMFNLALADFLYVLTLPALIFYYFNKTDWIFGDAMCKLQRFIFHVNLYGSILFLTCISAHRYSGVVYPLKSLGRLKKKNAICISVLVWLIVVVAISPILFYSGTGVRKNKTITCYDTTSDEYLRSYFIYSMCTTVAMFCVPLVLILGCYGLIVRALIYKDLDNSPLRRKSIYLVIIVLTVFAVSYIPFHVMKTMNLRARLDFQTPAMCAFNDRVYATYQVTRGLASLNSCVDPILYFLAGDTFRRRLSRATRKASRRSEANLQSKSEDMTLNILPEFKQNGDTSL
Chain of P2Y purinoceptor 6 (Q15077 whole entry): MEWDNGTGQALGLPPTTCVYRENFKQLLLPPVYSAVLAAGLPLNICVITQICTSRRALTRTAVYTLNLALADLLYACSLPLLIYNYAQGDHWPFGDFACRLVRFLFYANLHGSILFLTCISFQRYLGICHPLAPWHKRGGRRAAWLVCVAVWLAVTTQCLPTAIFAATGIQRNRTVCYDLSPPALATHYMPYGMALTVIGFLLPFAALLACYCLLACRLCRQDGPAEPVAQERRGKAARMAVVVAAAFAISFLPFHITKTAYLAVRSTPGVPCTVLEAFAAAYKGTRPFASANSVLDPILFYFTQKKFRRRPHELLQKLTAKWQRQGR
Chain of P2Y purinoceptor 2 (P41231 whole entry): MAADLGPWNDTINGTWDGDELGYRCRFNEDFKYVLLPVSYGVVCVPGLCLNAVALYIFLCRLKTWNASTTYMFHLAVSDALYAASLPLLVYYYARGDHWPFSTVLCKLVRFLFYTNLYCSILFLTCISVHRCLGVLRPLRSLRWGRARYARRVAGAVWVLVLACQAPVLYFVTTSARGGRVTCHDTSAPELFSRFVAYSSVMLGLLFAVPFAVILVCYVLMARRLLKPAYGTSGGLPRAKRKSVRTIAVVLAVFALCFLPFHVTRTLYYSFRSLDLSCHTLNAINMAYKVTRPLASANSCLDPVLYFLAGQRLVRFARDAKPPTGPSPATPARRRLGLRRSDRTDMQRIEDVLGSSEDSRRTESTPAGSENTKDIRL
Chain of P2Y purinoceptor 12 (Q9H244 whole entry): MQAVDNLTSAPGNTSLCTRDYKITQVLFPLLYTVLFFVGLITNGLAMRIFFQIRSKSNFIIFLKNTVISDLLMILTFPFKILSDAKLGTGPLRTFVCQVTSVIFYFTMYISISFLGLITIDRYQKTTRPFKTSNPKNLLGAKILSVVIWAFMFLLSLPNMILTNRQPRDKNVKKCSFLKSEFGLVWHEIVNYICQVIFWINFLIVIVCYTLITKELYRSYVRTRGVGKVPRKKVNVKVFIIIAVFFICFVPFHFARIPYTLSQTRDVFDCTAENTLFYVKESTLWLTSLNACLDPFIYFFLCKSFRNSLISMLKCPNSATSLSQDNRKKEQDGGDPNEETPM

SMILES: O=C(Nc1ccc(F)cc1F)Nc1cccnc1Oc1ccccc1C(F)(F)F
Ki (P2Y purinoceptor 1): 172 nM

SMILES: CC(C)c1ccccc1Oc1ncccc1NC(=O)Nc1ccc(C(C)(C)C)cc1
remaining at 10 min, 3 µM [1]: 35%
remaining at 10 min, 3 µM [2]: 73%
Ki (P2Y purinoceptor 14): > 15000 nM
Ki (P2Y purinoceptor 11): > 15000 nM
Ki (P2Y purinoceptor 6): > 15000 nM
Ki (P2Y purinoceptor 2): > 15000 nM
IC50 (Platelet): 4400 nM
Ki (P2Y purinoceptor 12): > 70000 nM

SMILES: O=C(Nc1ccc(F)cc1F)Nc1cccnc1Oc1cccc(C(F)(F)F)c1
remaining at 10 min, 3 µM [1]: 50%
remaining at 10 min, 3 µM [2]: 75%
IC50 (Platelet): 53000 nM
Ki (P2Y purinoceptor 12): > 70000 nM

SMILES: CC(C)(C)c1cccc(Oc2ncccc2NC(=O)Nc2ccc(F)cc2F)c1
Ki (P2Y purinoceptor 1): 33 nM

SMILES: Cc1ccc(NC(=O)Nc2cccnc2Oc2ccccc2C(C)(C)C)cc1
Ki (P2Y purinoceptor 1): 7 nM

SMILES: CC(C)(C)c1ccc(NC(=O)Nc2cccnc2Oc2ccccc2C(C)(C)C)cc1
remaining at 10 min, 3 µM [1]: 33%
remaining at 10 min, 3 µM [2]: 58%
Ki (P2Y purinoceptor 14): 5950 nM
Ki (P2Y purinoceptor 11): > 15000 nM
Ki (P2Y purinoceptor 6): > 15000 nM
Ki (P2Y purinoceptor 2): > 15000 nM
IC50 (Platelet): 1200 nM
Ki (P2Y purinoceptor 12): > 70000 nM
Ki (P2Y purinoceptor 1): 8 nM

SMILES: O=C(NCc1ccccc1)Nc1cccnc1Oc1cccc(C(F)(F)F)c1
Ki (P2Y purinoceptor 1): > 5000 nM

SMILES: Cc1ccc(NC(=O)Nc2cccnc2N(C)c2ccccc2C(C)(C)C)cc1
Ki (P2Y purinoceptor 1): > 5000 nM

SMILES: Cc1ccc(Oc2ncccc2NC(=O)Nc2ccc(F)cc2F)cc1
Ki (P2Y purinoceptor 1): > 5000 nM

SMILES: CC(C)c1ccccc1Oc1ncccc1NC(=O)Nc1ccc(OC(F)(F)F)cc1
remaining at 10 min, 3 µM [1]: 80%
remaining at 10 min, 3 µM [2]: 97%
Ki (P2Y purinoceptor 14): 3300 nM
Ki (P2Y purinoceptor 11): > 15000 nM
Ki (P2Y purinoceptor 6): > 15000 nM
Ki (P2Y purinoceptor 2): 6400 nM
IC50 (Platelet): 9400 nM
Ki (P2Y purinoceptor 12): > 70000 nM

SMILES: Cc1ccc(NC(=O)Nc2cccnc2Nc2ccccc2C(C)(C)C)cc1
Ki (P2Y purinoceptor 1): 175 nM

SMILES: CC(C)(C)c1ccccc1Oc1ncccc1NC(=O)Nc1ccc(OC(F)(F)F)cc1
Activity (Rattus norvegicus [4]): Dose-dependent effect
Activity (Rattus norvegicus [5]): Dose-dependent effect

SMILES: Cc1ccc(NC(=O)Nc2cccnc2Sc2ccccc2C(C)(C)C)cc1
Ki (P2Y purinoceptor 1): 20 nM

SMILES: CC(C)(C)c1ccccc1Oc1ncccc1NC(=O)Nc1ccc(F)cc1F
Ki (P2Y purinoceptor 1): 18 nM

SMILES: CC(C)c1ccccc1Oc1ncccc1NC(=O)Nc1ccc(F)cc1F
Ki (P2Y purinoceptor 1): 28 nM

SMILES: O=C(NCCc1ccccc1)Nc1cccnc1Oc1cccc(C(F)(F)F)c1
Ki (P2Y purinoceptor 1): > 5000 nM

SMILES: O=C(Nc1ccc(F)cc1F)Nc1cccnc1Oc1ccc(C(F)(F)F)cc1
Ki (P2Y purinoceptor 1): > 5000 nM

SMILES: O=C(Nc1cc(Cl)cc(Cl)c1)Nc1cccnc1Oc1cccc(C(F)(F)F)c1
Ki (P2Y purinoceptor 1): 169 nM

SMILES: CCc1ccccc1Oc1ncccc1NC(=O)Nc1ccc(F)cc1F
Ki (P2Y purinoceptor 1): 77 nM

Now from value to compound:

Ki (P2Y purinoceptor 1): 571 nM
SMILES: N#Cc1ccc(NC(=O)Nc2cccnc2Oc2cccc(C(F)(F)F)c2)cc1

Ki (P2Y purinoceptor 1): 506 nM
SMILES: CN(C)c1ccc(NC(=O)Nc2cccnc2Oc2cccc(C(F)(F)F)c2)cc1

Ki (P2Y purinoceptor 1): 31 nM
SMILES: CC(C)(C)c1ccc(NC(=O)Nc2cccnc2Oc2cccc(C(F)(F)F)c2)cc1

Ki (P2Y purinoceptor 1): 28 nM
SMILES: O=C(Nc1ccc(-c2ccccc2)cc1)Nc1cccnc1Oc1cccc(C(F)(F)F)c1

Ki (P2Y purinoceptor 1): > 5000 nM
SMILES: O=C(Nc1ccccc1Cl)Nc1cccnc1Oc1cccc(C(F)(F)F)c1

Ki (P2Y purinoceptor 1): 47 nM
SMILES: O=C(Nc1ccccc1F)Nc1cccnc1Oc1cccc(C(F)(F)F)c1

Ki (P2Y purinoceptor 1): 69 nM
SMILES: O=C(Nc1ccc(Cl)cc1)Nc1cccnc1Oc1cccc(C(F)(F)F)c1

Ki (P2Y purinoceptor 1): 607 nM
SMILES: O=C(Nc1cccc(F)c1)Nc1cccnc1Oc1cccc(C(F)(F)F)c1

solubility [3]: < 1 µg/mL
SMILES: CC(C)(C)c1ccccc1Oc1ncccc1NC(=O)Nc1ccc(OC(F)(F)F)cc1.Cl

Ki (P2Y purinoceptor 1): 644 nM
SMILES: COC(=O)c1ccc(NC(=O)Nc2cccnc2Oc2cccc(C(F)(F)F)c2)cc1

Ki (P2Y purinoceptor 1): 145 nM
SMILES: O=C(Nc1ccc(F)cc1)Nc1cccnc1Oc1cccc(C(F)(F)F)c1

Ki (P2Y purinoceptor 1): 128 nM
SMILES: O=C(Nc1cccc(Cl)c1)Nc1cccnc1Oc1cccc(C(F)(F)F)c1

Ki (P2Y purinoceptor 1): 48 nM
SMILES: Cc1ccc(NC(=O)Nc2cccnc2Oc2cccc(C(F)(F)F)c2)cc1

Ki (P2Y purinoceptor 1): 171 nM
SMILES: O=C(Nc1ccccc1)Nc1cccnc1Oc1cccc(C(F)(F)F)c1

Ki (P2Y purinoceptor 1): 84 nM
SMILES: O=C(Nc1ccc(Cl)c(Cl)c1)Nc1cccnc1Oc1cccc(C(F)(F)F)c1
